Source: ChEMBL document CHEMBL1938298, “Synthesis and characterization of [¹²⁵I]2-iodo N-[(S)-{(S)-1-methylpiperidin-2-yl}(phenyl)methyl]3-trifluoromethyl-benzamide as novel imaging probe for glycine transporter 1” (Bioorg Med Chem, 2011)
The source made the active and inactive calls. No cut-off for these calls is given here.

Key:
Lung [1] = assay: Drug uptake in ddY mouse lung at 11.1 kBq, iv after 15 min by gamma counting; assay type: ADME, organism-based; settings: in vivo
Method in brief: (§1)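 Male ddY mice (6 weeks, 30–35 g) were given about 11.1 kBq of [125I]tracer in 0.1 mL i.v. via the tail vein. At each time point the animals were killed and organs dissected, weighed and gamma-counted. Uptake is expressed as % injected dose per gram of tissue, mean ± SD, n = 5–6.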

Mus musculus [2] = assay: In vivo binding affinity to GlyT1 in ddY mouse brain midbrain at 33.3 kBq, iv after 30 mins in presence of N-Me-SSR504734 2 mg/kg, iv administered 15 mins prior to compound administration relative to control; assay type: functional
Spleen = assay: Drug uptake in ddY mouse spleen at 11.1 kBq, iv after 30 min by gamma counting; assay type: ADME, organism-based; settings: in vivo, 0.5 h; method in brief: as §1
Lung [3] = assay: Drug uptake in ddY mouse lung at 11.1 kBq, iv after 60 min by gamma counting; assay type: ADME, organism-based; settings: in vivo, 1 h; method in brief: as §1
[4] = Lipophilicity, log D of the compound at pH 7.4; assay type: physicochemical; settings: buffer
[5] = molecular target: T1, Sodium- and chloride-dependent glycine transporter 1 (Rattus norvegicus) (UniProt P28572); assay: Binding affinity to GlyT1 in rat brain hippocampus at 0.03 to 0.04 nM preincubated for 20 mins in binding buffer before compound addition measured after 30 mins by autoradiography in presence of 0.01 mM NMDA receptor glycine site antagonist L-701,324 relative to control; assay type: tissue-based; settings: tested as the 125I-labelled form
T1 sequence (whole entry): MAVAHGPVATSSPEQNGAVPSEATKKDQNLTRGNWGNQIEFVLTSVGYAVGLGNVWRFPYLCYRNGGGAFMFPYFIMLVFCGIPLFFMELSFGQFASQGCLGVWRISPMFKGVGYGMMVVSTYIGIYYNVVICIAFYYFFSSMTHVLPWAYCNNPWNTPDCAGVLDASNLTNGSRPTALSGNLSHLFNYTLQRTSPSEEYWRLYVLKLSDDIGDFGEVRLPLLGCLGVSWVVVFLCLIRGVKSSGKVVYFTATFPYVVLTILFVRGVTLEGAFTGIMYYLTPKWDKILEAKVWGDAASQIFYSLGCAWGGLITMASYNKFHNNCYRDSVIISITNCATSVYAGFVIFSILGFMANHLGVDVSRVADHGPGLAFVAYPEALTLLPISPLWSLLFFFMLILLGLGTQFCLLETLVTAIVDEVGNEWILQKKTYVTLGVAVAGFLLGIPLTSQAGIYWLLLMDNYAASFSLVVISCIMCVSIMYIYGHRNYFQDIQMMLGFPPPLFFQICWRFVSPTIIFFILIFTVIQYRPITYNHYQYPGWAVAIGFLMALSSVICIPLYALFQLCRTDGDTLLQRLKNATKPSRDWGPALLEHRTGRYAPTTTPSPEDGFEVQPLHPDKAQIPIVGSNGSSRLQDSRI
Method in brief: (§2)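 Rat brain sagittal sections (20 µm) preincubated 20 min at 25 °C in Tris-HCl buffer pH 7.5 (NaCl, KCl, MgCl2, CaCl2), then 30 min at 25 °C with [125I] tracer (100 kBq, 0.03–0.04 nM) plus competitor (10 µM; glycine 1 or 10 mM). Cold washes, imaging plate 3 days, ROI PSL minus background per mm². % control from ≥triplicate slices, three rats.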

[6] = molecular target: T1, Sodium- and chloride-dependent glycine transporter 1 (Rattus norvegicus); assay: Binding affinity to GlyT1 in rat brain hippocampus at 0.03 to 0.04 nM preincubated for 20 mins in binding buffer before compound addition measured after 30 mins by autoradiography in presence of 1 mM GlyT1 substrate glycine relative to control; assay type: tissue-based; settings: tested as the 125I-labelled form; method in brief: as §2
[7] = molecular target: T1, Sodium- and chloride-dependent glycine transporter 1 (Rattus norvegicus); assay: Binding affinity to GlyT1 in rat brain thalamus at 0.03 to 0.04 nM preincubated for 20 mins in binding buffer before compound addition measured after 30 mins by autoradiography in presence of GlyT1 inhibitor N-Me-SSR504734 relative to control; assay type: tissue-based; settings: tested as the 125I-labelled form
[8] = molecular target: T2, Sodium- and chloride-dependent glycine transporter 1 (Homo sapiens, UniProt P48067); assay: Inhibition of GlyT1 in human JAR cells assessed as inhibition of [3H]glycine uptake preincubated for 1 mins measured after 2 hrs by liquid scintillation counting; assay type: cell-based
T2 sequence (P48067 whole entry): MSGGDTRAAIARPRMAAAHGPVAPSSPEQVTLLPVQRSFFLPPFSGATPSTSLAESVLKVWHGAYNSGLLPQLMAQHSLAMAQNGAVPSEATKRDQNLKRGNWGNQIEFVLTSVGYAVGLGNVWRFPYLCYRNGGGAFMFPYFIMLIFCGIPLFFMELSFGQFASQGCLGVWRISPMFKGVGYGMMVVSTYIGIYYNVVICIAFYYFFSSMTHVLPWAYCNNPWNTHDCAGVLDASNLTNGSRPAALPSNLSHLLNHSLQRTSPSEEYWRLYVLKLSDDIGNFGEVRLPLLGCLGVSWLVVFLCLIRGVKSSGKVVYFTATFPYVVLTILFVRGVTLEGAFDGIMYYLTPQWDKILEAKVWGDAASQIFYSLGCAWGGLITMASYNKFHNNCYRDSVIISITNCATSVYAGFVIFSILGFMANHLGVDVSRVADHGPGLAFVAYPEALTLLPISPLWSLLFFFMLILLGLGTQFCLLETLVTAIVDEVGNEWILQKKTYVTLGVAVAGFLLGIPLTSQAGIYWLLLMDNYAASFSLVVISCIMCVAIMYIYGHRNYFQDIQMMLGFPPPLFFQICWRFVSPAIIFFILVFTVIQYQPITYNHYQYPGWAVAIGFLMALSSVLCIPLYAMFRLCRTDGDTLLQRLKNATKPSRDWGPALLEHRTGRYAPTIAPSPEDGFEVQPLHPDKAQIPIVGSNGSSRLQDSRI
Method in brief: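 [3H]glycine (final 10 µM) was added for 2 h at room temperature; nonspecific uptake was defined with 10 mM glycine. Cells were lysed in NaOH and counted by liquid scintillation. IC50 values are from at least three measurements, mean ± SEM.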

Mus musculus [9] = assay: In vivo binding affinity to GlyT1 in ddY mouse brain striatum at 33.3 kBq, iv after 30 mins in presence of nonradioactive compound 2 mg/kg, iv administered 15 mins prior to compound administration relative to control; assay type: functional, organism-based; parameters: dose 2 mg/kg; settings: tested as the 125I-labelled form
[10] = molecular target: T1, Sodium- and chloride-dependent glycine transporter 1 (Rattus norvegicus); assay: Binding affinity to GlyT1 in rat brain hippocampus at 0.03 to 0.04 nM preincubated for 20 mins in binding buffer before compound addition measured after 30 mins by autoradiography in presence of 0.01 mM GlyT2 inhibitor ORG25543 relative to control; assay type: tissue-based; settings: tested as the 125I-labelled form; method in brief: as §2
[11] = molecular target: T1, Sodium- and chloride-dependent glycine transporter 1 (Rattus norvegicus); assay: Binding affinity to GlyT1 in rat brain cerebral cortex at 0.03 to 0.04 nM preincubated for 20 mins in binding buffer before compound addition measured after 30 mins by autoradiography in presence of 0.01 mM NMDA receptor glycine site antagonist L-701,324 relative to control; assay type: tissue-based; settings: tested as the 125I-labelled form; method in brief: as §2
[12] = molecular target: T1, Sodium- and chloride-dependent glycine transporter 1 (Rattus norvegicus); assay: Binding affinity to GlyT1 in rat cortical brain homogenate assessed per mg of protein after 60 mins by gamma counting; assay type: tissue-based; settings: tested as the 125I-labelled form
Method in brief: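 Saturation binding on washed rat cortical membranes (25 µg protein) with [125I]tracer 0.1–20 nM in TB1 buffer (120 mM NaCl, 2 mM KCl, 1 mM CaCl2, 1 mM MgCl2, 10 mM HEPES, pH 7.5), 60 min at room temperature. Nonspecific binding defined with 10 µM unlabeled ligand. GF/B filtration with ice-cold buffer washes, gamma counting; Kd and Bmax from saturation analysis.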

Drug uptake (Lung [1])	Drug uptake (Spleen)	Drug uptake (Lung [3])	logD [4]	Activity [5]	Activity [6]	Activity [7]	IC50 [8]	Activity [10]	Activity [11]	Bmax [12]	Compound	Activity (Mus musculus [2])	Activity (Mus musculus [9])
15.24 % ID/g	7.68 % ID/g	12.09 % ID/g	2.86	–	–	–	–	–	–	–	CN1CCCC[C@H]1[C@@H](NC(=O)c1cccc(C(F)(F)F)c1[125I])c1ccccc1	55%	–
–	–	–	–	90.9%	108%	25.1%	2.35 nM	105%	92.5%	3.4 pmol	CN1CCCC[C@H]1[C@@H](NC(=O)c1cccc(C(F)(F)F)c1I)c1ccccc1	–	Active
